# How the values were obtained:
# [1] = Percentage of tracer or metabolite (CO2) in baboon plasma at 10 min after injection of the compound; type: ADME, cell-free; conditions: cercopithecidae
# In short: (§1)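 Arterial baboon plasma taken 1, 5, 10 and 30 min after injection of 11C tracer. 0.2 mL plasma in 1 mL acetonitrile, sonicated, centrifuged. Supernatant run on silica HPLC with acetonitrile/0.004 M (NH4)2HPO4 70/30 plus unlabelled carrier. Unchanged tracer, EME and void-volume acidic 11C measured as fractions of total. [11C]CO2 measured separately by volatilization assay. Mean of two experiments.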
# [2] = Percentage of tracer or metabolite (CO2) in baboon plasma at 30 min after injection of the compound; type: ADME, cell-free; conditions: cercopithecidae, 0.5 h; in short: as §1
# [3] = Percentage of tracer or metabolite (CO2) in baboon plasma at 5 min after injection of the compound; type: ADME, cell-free; conditions: cercopithecidae; in short: as §1
# [4] = Percentage of tracer or metabolite(EME) in baboon plasma at 10 min after injection of the compound; type: ADME, cell-free; conditions: cercopithecidae; in short: as §1
# [5] = Percentage of tracer or metabolite(EME) in baboon plasma at 1 min after injection of the compound; type: ADME, cell-free; conditions: cercopithecidae; in short: as §1
# [6] = Percentage of tracer or metabolite(EME) in baboon plasma at 30 min after injection of the compound; type: ADME, cell-free; conditions: cercopithecidae, 0.5 h; in short: as §1
# [7] = Percentage of tracer or metabolite(EME) in baboon plasma at 5 min after injection of the compound; type: ADME, cell-free; conditions: cercopithecidae; in short: as §1
# [8] = Percentage of tracer or metabolite (acid metabolites) in baboon plasma at 10 min after injection of the compound; type: ADME, cell-free; conditions: cercopithecidae; in short: as §1
# [9] = Percentage of tracer or metabolite (acid metabolites) in baboon plasma at 1 min after injection of the compound; type: ADME, cell-free; conditions: cercopithecidae; in short: as §1
# [10] = Percentage of tracer or metabolite (acid metabolites) in baboon plasma at 30 min after injection of the compound; type: ADME, cell-free; conditions: cercopithecidae, 0.5 h; in short: as §1
# [11] = Percentage of tracer or metabolite (acid metabolites) in baboon plasma at 5 min after injection of the compound; type: ADME, cell-free; conditions: cercopithecidae; in short: as §1
# [12] = Percentage of tracer or metabolite (unchanged) in baboon plasma at 10 min after injection of the compound; type: ADME, cell-free; conditions: cercopithecidae; in short: as §1
# [13] = Percentage of tracer or metabolite (unchanged) in baboon plasma at 1 min after injection of the compound; type: ADME, cell-free; conditions: cercopithecidae; in short: as §1
# [14] = Percentage of tracer or metabolite (unchanged) in baboon plasma at 30 min after injection of the compound; type: ADME, cell-free; conditions: cercopithecidae, 0.5 h; in short: as §1
# [15] = Percentage of tracer or metabolite (unchanged) in baboon plasma at 5 min after injection of the compound; type: ADME, cell-free; conditions: cercopithecidae; in short: as §1
# [16] = Clearance from plasma(with matabolite-corrected plasma radioactivity-time integral) at 30 min after administration.; type: ADME, cell-free; conditions: cercopithecidae, 0.5 h
# In short: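 Anaesthetised baboons given 4.7–8.4 mCi 11C tracer. Automated arterial sampling for the first 2 min, then manual sampling. Plasma total radioactivity corrected for metabolites using two-component exponential fits to the metabolite fractions. Time-radioactivity integral to 30 min by cubic spline integration.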
# [17] = biological target: Sodium-dependent dopamine transporter (Rattus norvegicus, UniProt P23977); experiment: Concentration inhibiting [3H]cocaine binding site to rat striatal membranes.
# Chain of Sodium-dependent dopamine transporter (P23977 whole entry): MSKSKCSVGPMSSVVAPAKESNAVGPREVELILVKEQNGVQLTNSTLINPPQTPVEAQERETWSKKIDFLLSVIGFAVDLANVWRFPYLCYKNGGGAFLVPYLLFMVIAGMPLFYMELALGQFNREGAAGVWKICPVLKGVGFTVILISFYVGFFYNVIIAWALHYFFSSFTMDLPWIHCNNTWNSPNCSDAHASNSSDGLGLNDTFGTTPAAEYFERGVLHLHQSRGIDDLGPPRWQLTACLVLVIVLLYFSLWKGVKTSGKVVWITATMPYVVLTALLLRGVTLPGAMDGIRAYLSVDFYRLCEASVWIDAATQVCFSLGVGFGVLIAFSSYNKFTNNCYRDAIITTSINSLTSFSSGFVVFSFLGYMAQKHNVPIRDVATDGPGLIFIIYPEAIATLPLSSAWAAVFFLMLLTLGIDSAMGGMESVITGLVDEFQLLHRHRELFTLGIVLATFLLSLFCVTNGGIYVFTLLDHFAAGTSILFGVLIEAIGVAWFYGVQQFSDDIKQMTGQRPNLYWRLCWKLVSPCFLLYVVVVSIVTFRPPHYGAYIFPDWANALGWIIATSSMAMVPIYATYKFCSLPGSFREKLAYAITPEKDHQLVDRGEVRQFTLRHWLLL
# In short: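 Rat striatal membranes prepared in ice-cold 320 mM sucrose with 10 mM NaH2PO4, pH 7.45 (1000g 3 min, then 30000g 30 min pellet). About 0.25 mg protein incubated at room temperature for 20 min with 2 nM [3H]cocaine, inhibitors 6 nM to 20 μM. Filtration through polyethylenimine-soaked glass-fibre filters, ice-cold wash, liquid scintillation counting.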
# [18] = system: Monkey; experiment: Peak striatal uptake in baboon expressed as percentage of injected dose per mL of tissue.; type: functional, Cercopithecidae, Striatum
# In short: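 Adult female baboons (n = 7, 14.2–18.5 kg), ketamine 10 mg/kg i.m. induction, then oxygen/nitrous oxide/isoflurane anaesthesia. 4.7–8.4 mCi of N-11C-methyl tracer injected intravenously per PET scan. Regional time-activity curves; peak striatal radioactivity expressed as percent of injected dose per mL of tissue.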
# [19] = system: Monkey; experiment: (§2) Baboon plasma free fraction.; type: functional, organism-based; conditions: Cercopithecidae
# In short: (§3)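 Free fraction by ultrafiltration: 11C-labelled compound added to 0.18 mL baboon plasma plus 0.02 mL 100 mM sodium phosphate pH 7.4 with 1 μg physostigmine (esterase block). Incubated 15 min at room temperature, vortexed every 5 min, centrifugal filter spun 5 min. Value = 11C concentration in ultrafiltrate / concentration in incubation mixture.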
# [20] = Percentage of tracer or metabolite (CO2) in baboon plasma at 1 min after injection of the compound; type: ADME; conditions: cercopithecidae; in short: as §1
# [21] = Percentage unmetabolized in baboon plasma at 30 min after administration.; type: functional, Cercopithecidae; in short: as §1
# [22] = as §2; type: ADME, cell-free; conditions: cercopithecidae, read-out: Free fraction; in short: as §3
Compound,Tracer [1] [%],Tracer [2] [%],Tracer [3] [%],Tracer [4] [%],Tracer [5] [%],Tracer [6] [%],Tracer [7] [%],Tracer [8] [%],Tracer [9] [%],Tracer [10] [%],Tracer [11] [%],Tracer [12] [%],Tracer [13] [%],Tracer [14] [%],Tracer [15] [%],Plasma integral [16] [uCi min ml-1],Peak striatal uptake [18],Tracer [20] [%],Unmetabolized [21] [%],fraction unbound [22],further results
COC(=O)C1C2CCC(C[C@@H]1OC(=O)c1ccccc1I)N2C (stereo partly specified),21,29,15,0.2,0.3,0.2,0.2,52,0.02,69,15,48,97,33,79,6.1,0.01,-7,33,–,IC50 [17]: 350 nM; Fu [19]: 0.003%
COC(=O)C1C2CCC(C[C@@H]1OC(=O)c1ccc(I)cc1)N2C (stereo partly specified),21,32,7,2,1.5,2.6,2.5,45,0.5,71,17,48,90,22,60,1.8,0.04,1,22,0.06,–
COC(=O)C1C2CCC(C[C@@H]1OC(=O)c1cccc(I)c1)N2C (stereo partly specified),33,43,17,1,0.7,4,3,35,0.4,51,18,60,95,36,77,2.8,0.03,3,36,0.016,–
COC(=O)[C@H]1[C@@H](OC(=O)c2ccccc2)C[C@@H]2CC[C@H]1N2C [COCAINE],37,44,30,11,12,12,13,38,0.4,60,22,31,70,17,44,2.1,0.06,6,17,0.1,–

# — ChEMBL document CHEMBL1126073, “Synthesis of carbon-11 labeled iodinated cocaine derivatives and their distribution in baboon brain measured using positron emission tomography” (J Med Chem, 1992)
